# Publication PMC10245921 (bioRxiv, 2023)
# Residue numbers refer to the chain shown, from its start. Numbers in names are those of the source. Where “and” joins values, the source holds several entries; their conditions need not be identical. Identical values can stand only once. Where no end group is shown, it is not given here. The star is where a group is joined. FITC = O=C1OC2(c3ccc(O)cc3Oc3cc(O)ccc32)c2ccc(NC(=S)*)cc21
# B1: FITC-conjugated CD44 peptide (SRRRCGQKKKLVINSGNGAVEDYK-FITC) (peptide)
# peptide: SRRRCGQKKKLVINSGNGAVEDYK(FITC)
# B2: FERM domain of human MSN (1–345) H288A, 6His tag cleaved (domain or fragment)
# chain: MPKTISVRVTTMDAELEFAIQPNTTGKQLFDQVVKTIGLREVWFFGLQYQDTKGFSTWLKLNKKVTAQDVRKESPLLFKFRAKFYPEDVSEELIQDITQRLFFLQVKEGILNDDIYCPPETAVLLASYAVQSKYGDFNKEVHKSGYLAGDKLLPQRVLEQHKLNKDQWEERIQVWHEEHRGMLREDAVLEYLKIAQDLEMYGVNYFSIKNKKGSELWLGVDALGLNIYEQNDRLTPKIGFPWSEIRNISFNDKKFVIKPIDKKAPDFVFYAPRLRINKRILALCMGNAELYMRRRKPDTIEVQQMKAQAREEKHQKQMERAMLENEKKKREMAEKEKEKIEREKE
# B3: FERM domain of human MSN (1–345) L281R, 6His tag cleaved (domain or fragment)
# chain: B2 chain with L281R, A288H
# Legend:
# [1] = biological target: MSN FERM domain (Homo sapiens, UniProt P26038); assay: Surface plasmon resonance; assay type: binding
# Outline: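 MSN FERM domain is amine-coupled to a CM5 chip in acetate pH 4, to 4000 RU. Multi-cycle kinetics use test compound at 0.5–8 μM. KD comes from a 1:1 binding model fit.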
# [2] = biological target: MSN (Homo sapiens, UniProt P26038); assay: Thermal shift assay of MSN with compounds; assay type: binding; conditions: two experiments
# Outline: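 Precipitate is removed by centrifugation, then the mix is incubated 30 min at RT. Sypro Orange is added at 20x and the sample ramped 25→95 °C at 1 °C/min. Tm comes from a Boltzmann fit; ΔTm versus DMSO is averaged over two experiments.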
# [3] = biological target: LgBiT-MSN(T588D) and SmBit-CD44 (Homo sapiens, UniProt P26038, T558D); assay: NanoBiT split luciferase assay in live cells; assay type: cell-based
# Outline: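 HEK293T cells (DMEM, 10% FBS, penicillin/streptomycin, 37 °C, 5% CO2) are seeded at 6000 cells/well. Next day they are transfected with CD44-SmBiT (C-terminal) and LgBiT-MSN(T558D) (N-terminal) plasmids, 20 ng and 5 ng, using Fugene HD; LgBiT-MSN(T558A) is the negative control. After 18 h, 2-fold dilutions of test compound (6.25–0.098 μM, DMSO) are added for 3 h. Nano-Glo Live Cell Reagent is added for 20 min at 37 °C, then luminescence is read. Two independent experiments.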
# [4] = biological target: MSN–CD44 interaction (Homo sapiens, UniProt P26038); assay: MSN–CD44 TR-FRET assay; assay type: binding; conditions: for IC50: IC50, confirmatory TR-FRET dose response, Fig. 4D, primary hits; for increase in potency relative to compound 2: MSN–CD44 TR-FRET
# [5] = biological target: GST-tagged MSN and Flag-tagged CD44 (Homo sapiens, UniProt P26038); assay: GST-pull down assay in cell lysates; assay type: binding; conditions: full length proteins in cell lysates
# Outline: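 HEK293 cells co-express full-length GST-MSN and Venus-Flag-CD44; Venus marks CD44 expression. Lysates are diluted in 10 mM HEPES pH 7.5, 150 mM NaCl, 0.25% Triton X-100 with protease and phosphatase inhibitors. They are dose-treated with test compound in DMSO, rotating 1 h at 4 °C, then captured on GST resin for 1.5 h at 4 °C and washed three times. SDS-PAGE and immunoblotting detect Flag (CD44) and GST (MSN). Two experiments.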
# [6] = Solubility by nephelometry; assay type: physicochemical
# [7] = biological target: SYK-FCER1G (Homo sapiens, UniProt P43405); assay: SYK TR-FRET counter screen; assay type: binding
# [8] = biological target: FERM domain of human MSN (residues 1–345), wild type, 6His tag cleaved (human, UniProt P26038 1-345); assay: FRET or BRET
# [9] = biological target: 6His-tagged FERM domain of human MSN (residues 1–345), wild type (human, UniProt P26038 1-345); assay: FRET or BRET
# [10] = biological target: B1; assay: FRET or BRET
# [11] = IC50, CD44–MSN interaction in live cells (approximate), NanoBiT, live cells
# Sequence of LgBiT-MSN(T588D) and SmBit-CD44 (P26038 whole entry T558D): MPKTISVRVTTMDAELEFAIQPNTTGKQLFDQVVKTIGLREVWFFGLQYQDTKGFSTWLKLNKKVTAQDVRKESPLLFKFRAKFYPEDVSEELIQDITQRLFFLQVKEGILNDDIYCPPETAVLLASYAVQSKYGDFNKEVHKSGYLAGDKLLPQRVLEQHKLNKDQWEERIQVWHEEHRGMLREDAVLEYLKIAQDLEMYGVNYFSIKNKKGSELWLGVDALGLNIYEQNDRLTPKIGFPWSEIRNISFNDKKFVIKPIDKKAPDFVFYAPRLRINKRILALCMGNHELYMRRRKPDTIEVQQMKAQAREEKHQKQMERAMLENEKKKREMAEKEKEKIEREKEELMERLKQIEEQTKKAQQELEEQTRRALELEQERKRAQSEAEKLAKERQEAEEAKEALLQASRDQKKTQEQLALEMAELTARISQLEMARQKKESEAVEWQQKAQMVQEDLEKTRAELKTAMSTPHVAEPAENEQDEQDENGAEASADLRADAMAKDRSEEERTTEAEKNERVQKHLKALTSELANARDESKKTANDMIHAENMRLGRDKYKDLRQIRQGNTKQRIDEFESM
# Sequence of GST-tagged MSN and Flag-tagged CD44 (P26038 whole entry): as the sequence (P26038 whole entry T558D) above, with D558T counted along it
# Sequence of MSN–CD44 interaction (P26038 1-345): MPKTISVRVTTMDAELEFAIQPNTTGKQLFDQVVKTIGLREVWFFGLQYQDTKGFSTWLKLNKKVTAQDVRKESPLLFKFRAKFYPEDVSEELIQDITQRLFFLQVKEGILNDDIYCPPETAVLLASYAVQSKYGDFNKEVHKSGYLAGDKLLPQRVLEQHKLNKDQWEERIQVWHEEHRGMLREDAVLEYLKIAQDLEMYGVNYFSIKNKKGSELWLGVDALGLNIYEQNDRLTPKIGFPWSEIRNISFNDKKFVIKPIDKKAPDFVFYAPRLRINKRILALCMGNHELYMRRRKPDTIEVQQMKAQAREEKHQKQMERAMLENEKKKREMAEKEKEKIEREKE
# Sequence of MSN (P26038 1-345): as above
# Sequence of MSN FERM domain (P26038 1-345): as above
molecule,measurement,setting,value
"Nc1ccc(C(=O)Nc2ccc(-c3nc4ccc(NC(=O)c5ccc(N)cc5)cc4s3)cc2)cc1.O=C(O)C(F)(F)F.O=C(O)C(F)(F)F [Compound 1, 4-amino-N-(4-(6-(4-aminobenzamido)benzo[d]thiazol-2-yl)phenyl)benzamide bis(2,2,2-trifluoroacetate)]",Kd,[1],4200 nM
same,av. ΔTm of MSN compared to DMSO alone,[2]; at 20 μM,1–2 °C
same,IC50,[3]; [11],~600 nM
same,IC50,"[3]; IC50, NanoBiT bioluminescence assay, HEK293 cells, 2 independent experiments",570 nM and 690 nM
same,IC50,[4],5000 to 20000 nM
same,activity in GST-pulldown assay,[5],active
"COc1ccccc1C(=O)Nc1ccc(-c2nc3ccccc3[nH]2)cc1 [Compound 2, N-(4-(1H-benzo[d]imidazol-2-yl)phenyl)-2-methoxybenzamide]",Kd,[1],700 nM
same,solubility in aqueous/PBS buffer,[6],low solubility
same,av. ΔTm of MSN compared to DMSO alone,[2]; at 20 μM,1–2 °C
same,IC50,[3]; [11],~200 nM
same,IC50,[4],5000 to 20000 nM
same,activity in GST-pulldown assay,[5],active
"COc1ccc(C(=O)Nc2ccc(-c3nc4ccccc4[nH]3)cc2)c(OC)c1 [Compound 2a, N-(4-(1H-benzo[d]imidazol-2-yl)phenyl)-2,4-dimethoxybenzamide]",solubility in aqueous/PBS buffer,[6],improved solubility
same,av. ΔTm of MSN compared to DMSO alone,[2]; at 50 μM,1.3 °C
same,activity in the counter screen,[7],no activity
same,increase in potency relative to compound 2,[4],8 fold
same,activity in GST-pulldown assay,[5],able to inhibit
"O=C(Nc1ccc(-c2nc3ccccc3[nH]2)cc1)c1cccc(Cl)c1 [Compound 2b, N-(4-(1H-benzo[d]imidazol-2-yl)phenyl)-3-chlorobenzamide]",solubility in aqueous/PBS buffer,[6],improved solubility
same,av. ΔTm of MSN compared to DMSO alone,[2]; at 50 μM,1.2 °C
same,activity in the counter screen,[7],no activity
same,increase in potency relative to compound 2,[4],2 fold
same,activity in GST-pulldown assay,[5],able to inhibit
B1,binding result,[8],binds
same,binding result,[9],binds
B2,fold higher concentration than wild type needed to inhibit,[10],10 fold
B3,fold higher concentration than wild type needed to inhibit,[10],10 fold
